CXCR6 inh: blocks human CXCR6 beta-arrestin recruitment | O00574 | CHO-K1 PathHunter CXCR6 beta-arrestin, luminescence | inhibition, % at 20 µM | 0.36% of 360,000 active; in the data active = inhibition above about 34%, passing the limit was not always enough;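 also: antagonist mode with CXCL16 agonist at 10 nM final; 0% = 10 nM CXCL16 with DMSO and 100% = unstimulated wells without agonist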
EBI2 block: blocks human EBI2 receptor beta-arrestin signaling | P32249 | EBI2 beta-arrestin recruitment, luminescence, 7a,25-OHC stimulated | inhibition, % at 5 µM | 0.81% of 360,000 active | AID 651636; in the data active = inhibition above about 38%;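 also: enzyme fragment complementation signal reports receptor beta-arrestin coupling in cells; 0% = agonist plus DMSO wells and 100% = wells without agonist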
CCR6 antagonist: CCR6 (human) receptor antagonism; CHO-K1 CCR6 PathHunter beta-arrestin, luminescence, CCL20-stimulated; inhibition, % at 20 µM; 0.49% of 340,000 active; AID 493098;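 active = compounds whose inhibition of the agonist-driven luminescence signal at 20 µM reaches about 50%, limit read from the data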;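 also: cells stimulated with CCL20 at 14 nM final; plate controls were DMSO with CCL20 for no effect and DMSO without agonist for full effect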
Target sequence (P51684 whole entry, looked up): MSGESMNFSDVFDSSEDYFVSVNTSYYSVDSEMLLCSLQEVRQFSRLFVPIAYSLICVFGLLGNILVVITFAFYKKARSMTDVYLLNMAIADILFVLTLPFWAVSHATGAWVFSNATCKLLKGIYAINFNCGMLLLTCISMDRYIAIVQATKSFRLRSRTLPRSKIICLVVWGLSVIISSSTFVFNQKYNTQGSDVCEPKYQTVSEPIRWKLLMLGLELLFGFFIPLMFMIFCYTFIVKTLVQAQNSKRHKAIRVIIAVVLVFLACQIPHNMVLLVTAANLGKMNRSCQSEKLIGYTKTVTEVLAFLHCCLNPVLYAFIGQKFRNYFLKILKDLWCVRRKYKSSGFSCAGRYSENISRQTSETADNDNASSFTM
APJ agonist: agonists of human APJ apelin receptor; CHO-K1 APJ PathHunter beta-arrestin, luminescence; 0% DMSO wells, 100% apelin; P35414; activation, % at 20 µM; 0.11% of 330,000 active;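 active = activation more than six SD over the plate average, tested at 20 µM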;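 also: 0% = DMSO alone and 100% = apelin-13 at 10 nM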
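Material: engineered CHO-K1 APJ arrestin reporter cells; amount: 1000 CHO-K1 reporter cells seeded per well; incubation: compound stimulation 90 min at 25 °C, detection 60 min; signal: luminescent beta-gal fragment complementation, chemiluminescent substrate; read-out basis: APJ agonist activity; controls: DMSO-only wells as negative, 10 nM Apelin-13 as positive control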
APJ antagonist: APJ receptor antagonism. inhibition, % at 20 µM. 0.32% of 330,000 active. CHO-K1 APJ beta-arrestin complementation, luminescence;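 active = inhibition above about 40% at 20 µM, limit read from the data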;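 also: cells challenged with 10 nM apelin-13 agonist together with compound; plate controls were apelin-13 plus DMSO wells for no effect and DMSO wells lacking apelin-13 for full effect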
An asterisk follows results filed as active; / = not tested or not shown. Compounds with a hit are over-represented: about 1.5% of the library has one in this group of screens.

SMILES | CXCR6 inh | EBI2 block | CCR6 antagonist | APJ agonist | APJ antagonist
O=C(NCC1CCCO1)c1cc2nc(-c3ccco3)cc(C(F)(F)Cl)n2n1 (centres undefined) | 0.0 | 0.5 | 2.8 | -0.6 | 7.9
CCN(CC)c1ccc(/C=C2\CCC(/C=C(/C#N)C(=O)Nc3ccccc3F)=C2N2CCOCC2)cc1 | 44.9* | 26.8 | 102.0* | / | /
O=C1/C(=C/c2ccc(O)cc2)SC(=S)N1CC1CCCO1 (centres undefined) | 37.4 | 10.5 | 44.4 | -8.6 | 49.0*
CC1(C)CC(=O)C(C=Nc2ccc(O)c(N=CC3=C(O)CC(C)(C)CC3=O)c2)=C(O)C1 | 22.5 | -3.4 | -13.8 | 0.0 | -11.4
CCO[C@@H]1OC(C(=O)N2CCN(Cc3ccc4c(c3)OCO4)CC2)=C[C@H](c2ccc(Br)cc2)[C@H]1CCCO | 36.1 | 29.3 | 51.5* | -12.3 | -3.0
O=C(c1nnsc1S(=O)(=O)c1ccc(Cl)cc1)N1CCOCC1 | 14.7 | -31.1 | 3.7 | -1.1 | 6.8
COc1cc(/C=C2\SC(=S)N(Nc3ccccc3)C2=O)cc(OC)c1OC | -0.1 | 10.8 | 50.6* | 0.8 | -9.1
Cc1cc(S(=O)(=O)c2ccc(Cl)cc2)nc(S(=O)(=O)c2ccc(Cl)cc2)c1C#N | 75.3* | -12.4 | / | / | /
COc1ccc(-n2c(O)c(/C=N/Nc3nc(C)cc(C)n3)c3ccccc3c2=O)cc1OC | 36.9* | 2.0 | 72.9* | -3.2 | 21.9
CC(C)(C)c1ccc(C(=O)NNc2cc(Cl)cc(Cl)c2)cc1 | 9.5 | 34.4 | 5.9 | -11.2 | 4.7
C[C@@H]1CN([C@@H](C)CO)C(=O)CCCn2nncc2CO[C@H]1CN(C)Cc1cccnc1 | 0.8 | -5.0 | / | / | /
O=C(Nc1ccc2[nH]c(=O)[nH]c2c1)c1c(F)c(F)c(F)c(F)c1F | -2.0 | -6.6 | 3.5 | -0.1 | 3.2
CCOC(=O)CN(C(=O)COc1nc(-c2ccccc2)cc(C)c1C#N)c1ccccc1C | 7.0 | 15.3 | 9.5 | -4.6 | 10.1
COc1ccc(NC(=O)CN2C(=O)/C(=C3\SC(=S)N(CCC(=O)O)C3=O)c3ccccc32)cc1 | 7.6 | -0.9 | 55.2* | 12.0 | -142.2
O=C(C1CC(=O)N(c2ccc3c(c2)OCCO3)C1)N1CCN(S(=O)(=O)c2cccc(F)c2)CC1 (centres undefined) | -7.7 | 8.2 | -1.9 | / | /
O=C(CCc1nnc2n(Cc3ccccc3)c(=O)c3ccccc3n12)NCCN1CCOCC1 | 8.1 | -17.4 | 1.6 | -2.7 | -38.2
CCn1c(O)c(N=NC(=S)NCC2CCCO2)c2ccccc21 (centres undefined) | 46.7* | 3.3 | 66.1* | -5.7 | 26.5
Oc1ccc(C[C@H]2CNC(=S)N2C[C@H]2CCCN2C[C@H](Cc2ccccc2)N2C[C@H](Cc3ccccc3)N(CC3CCCCC3)C2=S)cc1 | 2.8 | 19.9 | / | / | /
CCOC(=O)Cn1nc2oc(=O)c(CCN3CCN(c4ccccc4OC)CC3)c(C)c2c1C | 5.0 | -5.6 | / | / | /
COc1ccc(C(=O)N2CC(c3ccc(Cl)cc3)CC2=O)cc1 (centres undefined) | -0.9 | 12.6 | 2.3 | -8.5 | 3.1
O=C(NC(=S)Nc1ccc(C(=O)N2CCOCC2)cc1)c1ccc([N+](=O)[O-])cc1 | 30.2 | -2.4 | 62.5* | -4.8 | 9.2
CC(=O)Nc1ccc(S(=O)(=O)NC2CC(=O)N(c3ccc4c(c3)OCCO4)C2)cc1 (centres undefined) | 2.5 | -1.7 | -3.4 | -3.7 | 1.6
Cc1nc(N2CCN(C(=O)c3ccco3)CC2)[nH]c(=O)c1C | 8.1 | -5.4 | -10.4 | -2.9 | 5.1
Cc1cc(C)c2nc(SCC(=O)N3CC(=O)Nc4ccccc43)c(C#N)cc2c1 | 8.5 | 49.1* | -1.5 | -0.8 | -26.8
O=C(O)c1ccccc1NS(=O)(=O)c1ccc(NNC(=S)Nc2ccc(OC(F)F)cc2)c([N+](=O)[O-])c1 | 35.3* | 12.7 | 52.7* | / | /
SMILES | CXCR6 inh | EBI2 block | CCR6 antagonist | APJ agonist | APJ antagonist
Cc1ccc(OCCn2c(NC(=O)c3ccco3)nc3ccccc32)cc1 | 39.2* | 0.3 | 29.4 | -1.0 | 13.0
COc1ccc(S(=O)(=O)N2CCC(C(=O)Nc3ccc(S(=O)(=O)N4CCCC4)cc3)CC2)cc1OC | 12.8 | -2.2 | 11.5 | 9.9 | 14.8
CCN(c1ccccc1)S(=O)(=O)c1cc2c(cc1C)NC(=O)CO2 | 7.6 | 1.6 | 0.6 | 1.0 | -12.1
COc1ccc(Cl)cc1N1C(=O)CC(N2CCN(S(=O)(=O)c3ccccc3F)CC2)C1=O (centres undefined) | -2.4 | -4.9 | 5.0 | -3.6 | 22.3
O=C(Nc1cc(S(=O)(=O)Nc2ccc(Cl)cc2)ccc1N1CCCCC1)c1ccc(F)cc1 | 14.8 | 29.4 | 14.3 | -2.6 | -10.5
COc1cc(/C=C2/C(=O)NN(c3ccc(C)c(Cl)c3)C2=O)cc([N+](=O)[O-])c1O | 37.0 | 5.4 | 42.1 | -6.2 | 37.0
COc1ccc(NC(=O)c2cc(-c3ccc(C)o3)nc3ccccc23)c(OC)c1 | 10.0 | -14.2 | 5.1 | -1.5 | 15.2
CCCC[C@@H]1CNC(=O)C(=O)N1CCc1cccc(F)c1 | 2.9 | 3.8 | / | / | /

Compound activity as filed in PubChem BioAssay.
